Data from PMC10685803 (RSC Chemical Biology, 2023).
Values after ≈ are worked out from the molar mass of the structure shown.

T1: DHBDAXX (residues 55-144 hDAXX) (Homo sapiens, UniProt Q9UER7)
T1 sequence (Q9UER7 55-144): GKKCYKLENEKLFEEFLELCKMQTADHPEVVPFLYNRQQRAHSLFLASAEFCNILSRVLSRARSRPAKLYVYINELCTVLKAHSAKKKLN

B1: DAXX Interacting Domain of ATRX (DID_(ATRX), residues 1190-1325 hATRX) (domain or fragment, human, UniProt P46100 1190-1325, looked up)
chain: RTSTKRKQADITSSSSSDIEDDDQNSIGEGSSDEQKIKPVTENLVLSSHTGFCQSSGDEALSKSVPVTVDDDDDDNDPENRIAKKMLLEEIKANLSSDEDGSSDDEPEEGKKRTGKQNEENPGDEEAKNQVNSESD
B2: DIDATRX: DAXX Interacting Domain of ATRX, residues 1190–1325 hATRX, recombinant (protein)
chain: B1 chain
modifications: left off: His6, N-terminal, state not stated
B3: DAXX Helical Bundle domain (DHB_(DAXX), residues 55-144 hDAXX) (domain or fragment, human, UniProt Q9UER7 55-144, looked up)
chain: T1 sequence (Q9UER7 55-144)

Legend:
[1] = Solubility limit of stitched peptides; assay type: physicochemical; conditions: peptides synthesized with an N-terminal FAM moiety; method not described
[2] = tested on: HCT116 cells; assay: Lactate dehydrogenase; assay type: cell-based; conditions: chloroalkane versions, 2% serum, 4 and 24 h
Outline: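 HCT116 cells were seeded at 5000 per well in DMEM/10% FCS for 24 h, then switched to medium with 2% FCS. They were given titrated peptide (up to 50 μM; 1% v/v DMSO final) for 4 or 24 h, with 1% DMSO-only controls. Released LDH was measured by colorimetric kit and normalised to 0.1% Triton X-100 lysis. Mean of three independent measurements ± 1 SD.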

[3] = target: T1, DHBDAXX (residues 55-144 hDAXX); assay: Fluorescence polarisation saturation binding of FAM-labelled peptide to DHBDAXX; conditions: fluorescence anisotropy Kd
[4] = target: B3; assay: ITC
[5] = target: T1, DHBDAXX (residues 55-144 hDAXX); conditions: read-out: Kd (competitive binding affinity); competitive displacement of FAM-SPEP7 from DHBDAXX
[6] = target: T1, DHBDAXX (residues 55-144 hDAXX); assay: Isothermal titration calorimetry; assay type: binding; conditions: ITC, 25 °C, ATRX fragments (Table 1), no unit in table
[7] = target: B1; assay: fluorescence polarisation
[8] = target: B1; assay: ITC

CC[C@H](C)[C@@H]1NC(=O)[C@H](CCC(=O)O)NC(=O)[C@H](C)NC(=O)[C@H](CC(C)C)NC(=O)[C@H](CC(C)C)NC(=O)C2(CCCC=CCCCCCC[C@@](C)(C(=O)N[C@@H](CC(N)=O)C(=O)N[C@@H](CC(C)C)C(=O)N[C@@H](CO)C(N)=O)NC(=O)[C@H](CCCCN)NC1=O)CCCC=CCCC[C@](C)(NC(=O)[C@H](CCCNC(=N)N)NC(=O)[C@H](CC(N)=O)NC(=O)[C@H](CCC(=O)O)NC(=O)[C@@H]1CCCN1C(=O)[C@H](CC(=O)O)NC(=O)[C@H](CC(N)=O)NC(=O)[C@@H](N)CC(=O)O)C(=O)N[C@@H](C)C(=O)N[C@@H](CCCCN)C(=O)N[C@@H](CCCCN)C(=O)N2 (some centres unmarked) [STPEP2]
solubility limit [1]: 11 µM (≈ 28.9 µg/mL)
cellular toxicity (LDH release) [2]: no significant cellular toxicity

CC[C@H](C)[C@@H]1NC(=O)[C@H](CCC(=O)O)NC(=O)[C@H](C)NC(=O)[C@H](CC(C)C)NC(=O)[C@H](CC(C)C)NC(=O)[C@H](C)NC(=O)C2(CCCC=CCCCCCC[C@@](C)(C(=O)N[C@@H](C)C(=O)N[C@@H](CC(N)=O)C(=O)N[C@@H](CC(C)C)C(=O)N[C@@H](CO)C(N)=O)NC1=O)CCCC=CCCC[C@](C)(NC(=O)[C@H](CC(N)=O)NC(=O)[C@H](CCC(=O)O)NC(=O)[C@@H]1CCCN1C(=O)[C@@H](N)CC(N)=O)C(=O)N[C@@H]([C@@H](C)CC)C(=O)N[C@@H](C)C(=O)N[C@@H](CCCCN)C(=O)N2 (some centres unmarked) [STPEP7]
solubility limit [1]: 49 µM (≈ 110 µg/mL)
cellular toxicity (LDH release) [2]: no significant cellular toxicity
fold decrease in binding compared to FAM-SPEP7 [3]: ~7 fold

PENRIAKKMLLEEIKANLSSDEDG (peptide, UniProt P46100 1267-1290, looked up) [ATRX (1267–1290) peptide]
dH [4]: -49.8 kJ/mol

B1
dH [4]: -49 kJ/mol

B2
Kd [5]: 0.193 µM
ΔG [6]: −9.69
−TΔS [6]: 2.06
ΔH ([6]; error in parentheses): −11.7 (0.10)

PENRIAKKMLLEEIKANL (peptide, UniProt P46100 1267-1284, looked up) [ATRX (1267–1284) peptide]
dH [4]: -38.9 kJ/mol

DDNDPENRIAKKMLLEEIKANLSSDEDG (peptide, UniProt P46100 1263-1290, looked up) [ATRX (1263–1290) peptide]
dH [4]: -56.1 kJ/mol

DDDDNDPENRIAKKMLLEEIKANLSSDEDG (peptide, UniProt P46100 1261-1290, looked up) [ATRX (1261–1290) peptide]
dH [4]: -57.7 kJ/mol

B3
Kd [7]: 0.193 µM
Kd [8]: 0.08 µM

PVTVDDDDDDNDPENRIAKKMLLEEIKANL (peptide, UniProt P46100 1255-1284, looked up) [ATRX (1255–1284) peptide]
dH [4]: -44.4 kJ/mol

NDPENRIAKKMLLEEIKANLSSDEDG (peptide, UniProt P46100 1265-1290, looked up) [ATRX (1265–1290) peptide]
dH [4]: -55.6 kJ/mol

DNDPENRIAKKMLLEEIKANLS (peptide, UniProt P46100 1264-1285, looked up) [PEP_(ATRX), peptide fragment of ATRX (1264–1285)]
dH [4]: -55.6 kJ/mol

PVTVDDDDDDNDPENRIAKKMLLEEIKANLSSDED (peptide, UniProt P46100 1255-1289, looked up) [ATRX (1255–1289) peptide]
dH [4]: -51 kJ/mol
